Experimental data from different studies.
Compare with care: the assays were run in different laboratories.
Effect on: microbial growth

C=C[C@@]1(C)C=C2CC[C@@H]3[C@](C)(CCC[C@@]3(C)C(=O)O)[C@H]2CC1 — MIC (Helicobacter pylori; broth dilution): 31.2 µg/mL
Cc1cc(NS(=O)(=O)c2ccc(N)cc2)no1 — MIC (Salmonella enterica; TYPHIMURIUM; 20 h, pH 5.5): 1020 µg/mL
O=C(Nc1ncc([N+](=O)[O-])s1)c1ccncc1F — MIC (Helicobacter pylori; broth dilution; 26695; 27 h): 3.7 µM
O=C(O)CN1C(=O)/C(=C/c2ccc(-c3ccc(N(c4ccccc4)c4ccccc4)cc3)cc2)SC1=S — MIC (Bacillus cereus; broth dilution; ATCC10876): 7.8 µg/mL
CO/N=C(\C(=O)N[C@@H]1C(=O)N2C(C(=O)O)=C(CSC(=O)c3ccco3)CS[C@H]12)c1csc(N)n1 — MIC (Salmonella enterica; 20 h, pH 7.2): 1 µg/mL
C[C@@H](O)[C@H]1C(=O)N2C(C(=O)O)=C(S[C@@H]3CN[C@H](C(=O)N(C)C)C3)[C@H](C)[C@H]12 — MIC (Salmonella enterica; broth dilution; TYPHIMURIUM; clinical isolate): ≤ 0.5 µg/mL
CS(=O)(=O)c1ccc([C@@H](O)[C@@H](CF)NC(=O)C(Cl)Cl)cc1 — MIC (Salmonella enterica; F98, TYPHIMURIUM; 20 h, pH 5.5): 4 µg/mL
O=C1NC(=S)S/C1=C\c1c2ccccc2c(-c2ccc(N(c3ccccc3)c3ccccc3)cc2)c2ccccc12 — MIC (Bacillus cereus; broth dilution; ATCC10876): > 1000 µg/mL
O=C(Nc1ncc([N+](=O)[O-])s1)C1CCCCC1 — MIC (Helicobacter pylori; broth dilution; 26695; 27 h): 1.2 µM
O=C1NC(=S)N/C1=C\c1ccc(-c2ccc(N(c3ccccc3)c3ccccc3)cc2)c2ccccc12 — MIC (Bacillus cereus; broth dilution; ATCC10876): > 1000 µg/mL
CC1(C)S[C@@H]2[C@H](NC(=O)[C@H](N)c3ccccc3)C(=O)N2[C@H]1C(=O)O — MIC (Salmonella enterica; F98, TYPHIMURIUM; 20 h, pH 7): 2 µg/mL
O=C(O)CN1C(=O)/C(=C/c2ccc(-c3ccc(N(c4ccccc4)c4ccccc4)cc3)cc2)NC1=S — MIC (Bacillus cereus; broth dilution; ATCC10876): 125 µg/mL
Oc1ccc(-c2nc(-c3ccc(Oc4ccccc4)cc3)no2)cc1 — MIC (Bacillus cereus; broth dilution; ATCC13061): 2 µg/mL
